ChEMBL document CHEMBL4422614 (Eur J Med Chem, 2019)
Blank lines part the entries; values can stand above or below the compound they belong to. Calls of active or inactive are those of the source. No cut-off for these calls is given here.

Columns and labels:
[1] = Antioxidant activity assessed as trolox equivalent of AAPH-induced radical scavenging activity at 10 to 20 uM preincubated for 10 mins followed by AAPH addition measured every minute for 120 mins by ORAC fluorescein assay; assay type: functional
How it was run: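 ORAC values are expressed as trolox equivalents, mean ± SD of three independent experiments.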

Mus musculus [2] = assay: Cognition enhancement activity in amyloid beta (25 to 35 residues) induced C57BL/6J mouse model of Alzheimer's disease assessed as decrease in escape latancy at 4 mg/kg/day, ig administered for 26 consecutive days by Morris water maze test; assay type: functional, organism-based
How it was run: (§1)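 Mice were randomized into 7 groups. All except sham got an ICV injection of Aβ25-35 (3 nmol); sham got the same volume of saline ICV. Dosing was intragastric daily for 26 days, with 0.5% CMC-Na as vehicle for sham and model. Body weight, diarrhea and emesis-like behavior were monitored.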

Mus musculus [3] = assay: Cognition enhancement activity in amyloid beta (25 to 35 residues) induced C57BL/6J mouse model of Alzheimer's disease assessed as swimming speed at 30 mg/kg/day, ig administered for 26 consecutive days by Morris water maze test (reference value: 15.6 +/- 2.4 cm/sec); assay type: functional; how it was run: as §1
Mus musculus [4] = assay: Cognition enhancement activity in amyloid beta (25 to 35 residues) induced C57BL/6J mouse model of Alzheimer's disease assessed as swimming path length in virtual platform at 4 mg/kg/day, ig administered for 26 consecutive days by Morris water maze test (10.2 +/- 3.2 cm); assay type: functional; how it was run: as §1
Mus musculus [5] = assay: Cognition enhancement activity in amyloid beta (25 to 35 residues) induced C57BL/6J mouse model of Alzheimer's disease assessed as swimming time in effective region at 4 mg/kg/day, ig administered for 26 consecutive days by Morris water maze test (4.3 +/- 1.3 sec); assay type: functional; how it was run: as §1
Mus musculus [6] = assay: (§2) Neuroprotection in amyloid beta (25 to 35 residues) induced C57BL/6J mouse model of Alzheimer's disease assessed as reduction in ratio of apoptotic neuron in CA1 hippocampus region at 4 mg/kg/day, ig administered for 26 consecutive days by hematoxylin and eosin staining-based light microscopic analysis (reference value: 40.6 +/- 12.5%); assay type: ADME, organism-based; set-up: scale not given: the % may be the effect or the level left; details: in vivo, po
How it was run: (§3)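 Hippocampal CA1, CA3 and DG neurons were stained with H&E after the Aβ25-35 ICV model and 26-day intragastric dosing. Denatured cell index = denatured cells/total cells, n = 5. Values are mean ± SD, two-way ANOVA versus model.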

Mus musculus [7] = assay: as §2, with “CA3” for “CA1”, “80.2” for “40.6”, “8.6%)” for “12.5%)”; assay type: ADME, organism-based; set-up: scale not given: the % may be the effect or the level left; details: in vivo, po; how it was run: as §3
Mus musculus [8] = assay: as §2, with “DG” for “CA1”, “55.8” for “40.6”, “7.2%)” for “12.5%)”; assay type: ADME, organism-based; set-up: scale not given: the % may be the effect or the level left; details: in vivo, po; how it was run: as §3
in vitro [9] = details: PAMPA
[10] = biological target: 3',5'-cyclic-AMP phosphodiesterase 4D (Homo sapiens, UniProt Q08499); assay: Inhibition of human PDE4D2 (86 to 413 residues) catalytic domain using [3H]-cAMP as substrate after 15 mins by liquid scintillation counting method
[11] = Metal chelating activity of the compound assessed as formation of cupric-compound complex at 50 uM after 30 mins by UV-vis spectrophotometric analysis
How it was run: (§4)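 UV-vis absorption spectra of compound (50 µM) were recorded in HEPES buffer alone and with 50 µM CuSO4, ZnCl2, FeSO4 or FeCl3, and spectral changes were assessed.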

[12] = Metal chelating activity of the compound assessed as formation of zinc-compound complex at 50 uM after 30 mins by UV-vis spectrophotometric analysis; how it was run: as §4
[13] = Metal chelating activity of the compound assessed as formation of ferric-compound complex at 50 uM after 30 mins by UV-vis spectrophotometric analysis; how it was run: as §4
[14] = Metal chelating activity of the compound assessed as formation of ferrous-compound complex at 50 uM after 30 mins by UV-vis spectrophotometric analysis; how it was run: as §4
SH-SY5Y [15] = assay: Cytotoxicity against human SH-SY5Y cells assessed as effect on cell viability at 10 uM after 24 hrs by MTT assay; assay type: cell-based
How it was run: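 SH-SY5Y viability was measured by MTT after exposure to compounds at 10 µM. Results are percent of vehicle control from three independent experiments.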

SH-SY5Y [16] = assay: Antioxidant activity in human SH-SY5Y cells assessed as inhibition of t-BuOOH-induced intracellular oxidative stress by measuring ROS level preincubated for 24 hrs followed by t-BuOOH addition and measured after 30 mins by DCFH-DA dye-based fluorescence assay; assay type: functional, cell-based
[17] = Metal chelating activity assessed as inhibition of Cu(II)/ascorbate-induced ROS production by measuring […] level at 10 uM by fluorescence assay
How it was run: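 A Cu-ascorbate redox system in PBS (pH 7.4) at 37 °C, with Cu(II) 5 µM, ascorbate 150 µM and coumarin-3-carboxylic acid 50 µM as the hydroxyl radical trap. Compound was pre-incubated 10 min before ascorbate was added. Fluorescence of 7-hydroxy-CCA (ex 395, em 450 nm) was read every 30 s for 15 min.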

[18] = Acute Toxicity in C57BL/6 mouse assessed as mouse mortality up to 2000 mg/kg, ig measured over 14 days; assay type: organism-based; details: in vivo, po, 336 h
How it was run: (§5)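 Mice given a single intragastric dose of test compound at various dosages, then observed for 14 days for death and abnormal behaviour. On day 14, animals were sacrificed and heart, liver, lungs and kidneys examined.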

[19] = Acute Toxicity in C57BL/6 mouse assessed as abnormal behavior up to 2000 mg/kg, ig measured over 14 days; assay type: organism-based; details: in vivo, po, 336 h; how it was run: as §5
[20] = Acute Toxicity in C57BL/6 mouse up to 2000 mg/kg, ig measured every 14 days; assay type: organism-based; details: in vivo, po, 336 h; how it was run: as §5
[21] = Hepatotoxicity in C57BL/6 mouse assessed as abnormal changes up to 2000 mg/kg, ig after 14 days by microscopic analysis; assay type: toxicity, organism-based; details: in vivo, po, 336 h; how it was run: as §5
[22] = Hepatotoxicity in C57BL/6 mouse assessed as tissue damage up to 2000 mg/kg, ig after 14 days by microscopic analysis; assay type: toxicity, organism-based; details: in vivo, po, 336 h; how it was run: as §5
[23] = Cardiotoxicity in C57BL/6 mouse assessed as abnormal changes up to 2000 mg/kg, ig after 14 days by microscopic analysis; assay type: toxicity, organism-based; details: in vivo, po, 336 h; how it was run: as §5
[24] = Cardiotoxicity in C57BL/6 mouse assessed as tissue damage up to 2000 mg/kg, ig after 14 days by microscopic analysis; assay type: toxicity, organism-based; details: in vivo, po, 336 h; how it was run: as §5
[25] = Nephrotoxicity in C57BL/6 mouse assessed as abnormal changes up to 2000 mg/kg, ig after 14 days by microscopic analysis; assay type: toxicity, organism-based; details: in vivo, po, 336 h; how it was run: as §5
[26] = Nephrotoxicity in C57BL/6 mouse assessed as tissue damage up to 2000 mg/kg, ig after 14 days by microscopic analysis; assay type: toxicity, organism-based; details: in vivo, po, 336 h; how it was run: as §5
[27] = Acute Toxicity in C57BL/6 mouse lung assessed as abnormal changes up to 2000 mg/kg, ig after 14 days by microscopic analysis; assay type: organism-based; details: in vivo, po, 336 h; how it was run: as §5
[28] = Acute Toxicity in C57BL/6 mouse lung assessed as tissue damage up to 2000 mg/kg, ig after 14 days by microscopic analysis; assay type: organism-based; details: in vivo, po, 336 h; how it was run: as §5
Mus musculus [29] = assay: Cognition enhancement activity in amyloid beta (25 to 35 residues) induced C57BL/6J mouse model of Alzheimer's disease assessed as decrease in escape latancy at 30 mg/kg/day, ig administered for 26 consecutive days by Morris water maze test; assay type: functional, organism-based; how it was run: as §1
[30] = Toxicity in amyloid beta (25 to 35 residues) induced C57BL/6J mouse model of Alzheimer's disease assessed as loss of body weight at 30 mg/kg/day, ig administered for 26 consecutive days; assay type: organism-based; details: in vivo, po; how it was run: as §1
[31] = Toxicity in amyloid beta (25 to 35 residues) induced C57BL/6J mouse model of Alzheimer's disease assessed as diarrhea at 30 mg/kg/day, ig administered for 26 consecutive days; assay type: organism-based; details: in vivo, po; how it was run: as §1
[32] = Toxicity in amyloid beta (25 to 35 residues) induced C57BL/6J mouse model of Alzheimer's disease assessed as emesis at 30 mg/kg/day, ig administered for 26 consecutive days; assay type: organism-based; details: in vivo, po; how it was run: as §1
Mus musculus [33] = assay: Cognition enhancement activity in amyloid beta (25 to 35 residues) induced C57BL/6J mouse model of Alzheimer's disease assessed as increase in number of virtual platform crossing at 30 mg/kg/day, ig administered for 26 consecutive days by Morris water maze test; assay type: functional, organism-based; how it was run: as §1
Mus musculus [34] = assay: Cognition enhancement activity in amyloid beta (25 to 35 residues) induced C57BL/6J mouse model of Alzheimer's disease assessed as swimming path length in virtual platform at 30 mg/kg/day, ig administered for 26 consecutive days by Morris water maze test (10.2 +/- 3.2 cm); assay type: functional; how it was run: as §1
Mus musculus [35] = assay: Cognition enhancement activity in amyloid beta (25 to 35 residues) induced C57BL/6J mouse model of Alzheimer's disease assessed as swimming time in effective region at 30 mg/kg/day, ig administered for 26 consecutive days by Morris water maze test (4.3 +/- 1.3 sec); assay type: functional; how it was run: as §1
Mus musculus [36] = assay: (§6) Neuroprotection in C57BL/6J mouse model of amyloid beta (25 to 35 residues) induced Alzheimer's disease assessed as reduction in ratio of apoptotic neuron in CA1 hippocampus region at 30 mg/kg/day, ig administered for 26 consecutive days by hematoxylin and eosin staining-based light microscopic analysis (reference value: 40.6 +/- 12.5%); assay type: ADME, organism-based; set-up: scale not given: the % may be the effect or the level left; details: in vivo, po; how it was run: as §3
Mus musculus [37] = assay: as §6, with “in” for “in C57BL/6J mouse model of”, “induced C57BL/6J mouse model of” for “induced”, “CA3” for “CA1”, “80.2” for “40.6”, “8.6%)” for “12.5%)”; assay type: ADME, organism-based; set-up: scale not given: the % may be the effect or the level left; details: in vivo, po; how it was run: as §3
Mus musculus [38] = assay: as §6, with “in” for “in C57BL/6J mouse model of”, “induced C57BL/6J mouse model of” for “induced”, “DG” for “CA1”, “55.8” for “40.6”, “7.2%)” for “12.5%)”; assay type: ADME, organism-based; set-up: scale not given: the % may be the effect or the level left; details: in vivo, po; how it was run: as §3
[39] = Drug metabolism in Sprague-Dawley rat liver microsomes assessed as metabolic rate up to 180 mins in presence of NADPH by UV-based LC-MS/MS analysis; assay type: ADME, Microsome; details: 3 h
[40] = Metal chelating activity assessed as inhibition of Cu(II)-induced amyloid beta (1 to 42 residues) aggregation at 25 uM after 24 hrs by TEM assay
How it was run: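 Samples were prepared as for the ThT assay. 10 µL aliquots were applied to carbon-coated copper grids for 2 min, then stained with 3% phosphotungstic acid for 2 min and imaged by transmission electron microscopy.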

in vitro [41] = details: Sprague-Dawley, rat, liver microsomes

Chain of 3',5'-cyclic-AMP phosphodiesterase 4D (Q08499 whole entry, the tested form may be a part): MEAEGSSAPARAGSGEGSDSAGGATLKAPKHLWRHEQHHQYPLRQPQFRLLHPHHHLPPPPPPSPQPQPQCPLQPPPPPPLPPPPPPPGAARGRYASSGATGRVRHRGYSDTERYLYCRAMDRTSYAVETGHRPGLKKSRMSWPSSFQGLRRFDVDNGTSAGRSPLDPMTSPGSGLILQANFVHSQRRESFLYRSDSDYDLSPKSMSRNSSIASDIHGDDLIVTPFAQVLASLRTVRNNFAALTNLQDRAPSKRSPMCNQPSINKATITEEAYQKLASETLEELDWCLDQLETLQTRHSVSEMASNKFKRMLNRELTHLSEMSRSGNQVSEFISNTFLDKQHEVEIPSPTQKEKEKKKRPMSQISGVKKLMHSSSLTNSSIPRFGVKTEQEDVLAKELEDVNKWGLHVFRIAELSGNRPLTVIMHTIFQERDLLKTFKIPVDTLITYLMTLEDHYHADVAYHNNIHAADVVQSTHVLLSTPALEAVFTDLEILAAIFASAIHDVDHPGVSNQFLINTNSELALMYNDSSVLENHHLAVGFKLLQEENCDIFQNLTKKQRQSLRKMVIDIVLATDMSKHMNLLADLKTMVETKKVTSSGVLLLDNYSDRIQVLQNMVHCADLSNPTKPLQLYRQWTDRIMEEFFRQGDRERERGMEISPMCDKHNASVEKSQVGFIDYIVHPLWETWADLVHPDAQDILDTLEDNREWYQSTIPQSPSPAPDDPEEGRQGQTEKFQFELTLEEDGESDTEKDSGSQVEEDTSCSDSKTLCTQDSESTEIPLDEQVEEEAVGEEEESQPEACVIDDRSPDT

Papp at 10 h, 100 ug/ml (in vitro [9]): 18.9 ×10⁻⁶ cm/s
Structure (SMILES): COc1ccc(C2CNC(=O)C2)cc1OC1CCCC1 (centres undefined) [ROLIPRAM]
Activity [1]: 0.07 equiv
Activity (Mus musculus [2]): Active
Activity (Mus musculus [3]): 15.1 cm/s
Activity (Mus musculus [4]): 16.5 cm
Time (Mus musculus [5]): 5.7 s
Activity (Mus musculus [6]): 33.5%
Activity (Mus musculus [7]): 41.1%
Activity (Mus musculus [8]): 25.7%

Structure (SMILES): Cl.O=C(Nc1ccc(O)c2ncccc12)c1ccc(OC(F)F)c(OCC2CC2)c1
IC50 [10]: 399 nM
Activity [1]: 0.6 equiv
Activity [11]: Active
Activity [12]: Active
Activity [13]: Active
Activity [14]: Active
Activity (SH-SY5Y [15]): Non-Toxic
Activity (SH-SY5Y [16]): Dose-dependent effect
Activity [17]: Active
Activity [18]: Non-Toxic
Activity [19]: Non-Toxic
Activity [20]: Non-Toxic
Activity [21]: Non-Toxic
Activity [22]: Non-Toxic
Activity [23]: Non-Toxic
Activity [24]: Non-Toxic
Activity [25]: Non-Toxic
Activity [26]: Non-Toxic
Activity [27]: Non-Toxic
Activity [28]: Non-Toxic
Activity (Mus musculus [29]): Active
Activity [30]: Non-Toxic
Activity [31]: Non-Toxic
Activity [32]: Non-Toxic
Activity (Mus musculus [3]): 15 cm/s
Activity (Mus musculus [33]): Active
Activity (Mus musculus [34]): 19 cm
Time (Mus musculus [35]): 6.8 s
Activity (Mus musculus [36]): 12.5%
Activity (Mus musculus [37]): 7.9%
Activity (Mus musculus [38]): 18.7%
K [39]: 0.00767 min⁻¹
Activity [40]: Active
Papp at 10 h, 100 ug/ml (in vitro [9]): 12.9 ×10⁻⁶ cm/s
half-life (in vitro [41]): 1.5 h
